Data set [1] deals with Staphylococcus aureus. Kind of data set: Antibacterial activity against Staphylococcus aureus ATCC 29213 assessed as inhibition of bacterial growth incubated for 18 hrs by broth microdilution method. It counts as functional. In outline:
(§1)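 Broth microdilution in 96-well plates. Media: cation-adjusted Mueller−Hinton broth for S. aureus, brain heart infusion for VRE, Mueller−Hinton broth for the other strains. Incubated at 37 °C for 18 h, then A600 read. Percent growth inhibition calculated against 1% DMSO vehicle.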

Data set [2] concerns Staphylococcus aureus. The data set is described as follows: Antibacterial activity against methicillin resistant Staphylococcus aureus assessed as bacterial growth inhibition after 18 hrs by broth microdilution method. Format: functional.
Data set [3] concerns Staphylococcus epidermidis. Kind of data set: Antibacterial activity against methicillin resistant Staphylococcus epidermidis assessed as bacterial growth inhibition after 18 hrs by broth microdilution method. It counts as functional.
The nature of data set [4]: AUC (0 to t) in BALB/c mouse at 1 mg/kg, iv measured upto 24 hrs by LC-MS/MS analysis. Format: ADME, organism-based. Set-up: route intravenous, dose 1 mg/kg, time <=24. To be noted: in vivo. In outline: (§2)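 Female BALB/c mice, 16−21 g, three per route. Oral dosing at 10 mg/kg as a 5 mg/mL suspension in 0.5% carboxymethyl cellulose. IV dosing at 1 mg/kg as a 1 mg/mL solution in 10% DMSO/50% PEG400/40% water. Blood sampled 15 min to 24 h after oral dosing and 5 min to 24 h after iv. LC/MS/MS quantification in ESI positive mode. Noncompartmental analysis; F = (AUCpo×dose_iv)/(AUCiv×dose_po)×100%.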

For data set [5], the system named is Enterococcus faecium. The data set is described as follows: Antibacterial activity against Enterococcus faecium ATCC 49624 assessed as bacterial growth inhibition after 18 hrs by broth microdilution method. Format: functional. The procedure, abridged:
as §1

In data set [6] the test system is Staphylococcus capitis. Kind of data set: Antibacterial activity against linezolid resistant Staphylococcus capitis assessed as bacterial growth inhibition after 18 hrs by broth microdilution method. It counts as functional.
A short description of data set [7]: Tmax in BALB/c mouse at 10 mg/kg, po measured upto 24 hrs by LC-MS/MS analysis. It counts as ADME, organism-based. The conditions noted are these: in vivo. In outline:
as §2

Data set [8] can be described thus: Metabolic stability in pooled human liver microsomes assessed as substrate remaining in presence of NADPH incubated for 30 mins by LC-MS analysis. It counts as ADME, Microsome. To be noted: read-out: Stabilty. In outline: (§3)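 Microsomes from male CD-1 mouse or pooled human, 1 mg/mL protein in 0.05 M phosphate buffer pH 7.4. Compound at final 0.1 μM with DMSO cosolvent. Incubated at 37 °C with 1 mM NADPH, or with buffer in place of NADPH. Sampled at 0 and 30 min and quenched with acetonitrile. LC−MS measurement; substrate remaining at 30 min normalized to time zero.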

Data set [9] is described as follows: Metabolic stability in pooled human liver microsomes incubated for 30 mins by LC-MS analysis. Format: ADME, Microsome. The conditions noted are these: read-out: Stabilty. In outline: as §3
Data set [10] in a line: AUC (0 to t) in BALB/c mouse at 10 mg/kg, po measured upto 24 hrs by LC-MS/MS analysis. More on the design: route oral, dose 10 mg/kg, time <=24. It counts as ADME, organism-based. To be noted: in vivo. The procedure, abridged:
as §2

Data set [11] is described as follows: Apparent volume of distribution in BALB/c mouse at 1 mg/kg, iv measured upto 24 hrs by LC-MS/MS analysis. Format: ADME, organism-based. To be noted: in vivo, read-out: Vz. In outline: as §2
Data set [12] can be described thus: MRT (0 to infinity) in BALB/c mouse at 10 mg/kg, po measured upto 24 hrs by LC-MS/MS analysis. It counts as ADME, organism-based. The conditions noted are these: in vivo. The procedure, abridged:
as §2

The test system of data set [13] is Enterococcus faecalis. The data set is described as follows: Antibacterial activity against Enterococcus faecalis ATCC 29212 assessed as bacterial growth inhibition after 18 hrs by broth microdilution method. Format: functional. In outline:
as §1

Data set [14] can be described thus: Elimination half life in BALB/c mouse at 1 mg/kg, iv measured upto 24 hrs by LC-MS/MS analysis. Format: ADME, organism-based. The conditions noted are these: in vivo, read-out: beta t1/2 (converted). In outline:
as §2

The nature of data set [15]: Metabolic stability in CD-1 mouse liver microsomes assessed as substrate remaining in presence of NADPH incubated for 30 mins by LC-MS analysis. It counts as ADME, Microsome. To be noted: read-out: Stabilty. In outline:
as §3

The test system of data set [16] is Mycobacterium tuberculosis. Kind of data set: Antitubercular activity against Mycobacterium tuberculosis H37Rv assessed as inhibition of bacterial growth incubated for 7 days by MABA. To be noted: Mycobacterium tuberculosis, H37Rv, 168 h, time 7 day; read-out: MIC. It counts as functional. In outline: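 Microplate alamar blue assay. H37Rv or clinical isolates were grown to late log phase in 7H9 broth with glycerol, Tween 80 and ADC, then 2 × 10⁵ CFU added to two-fold dilutions. Final range 32–0.5 μg/mL, lowered to 2–0.016 μg/mL for active compounds. 37 °C, 7 days, then alamar blue 16 h. Fluorescence 530/590 nm. MIC is the lowest concentration giving ≥90% reduction; INH and RFP were controls.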

Data set [17] can be described thus: Metabolic stability in CD-1 mouse liver microsomes incubated for 30 mins by LC-MS analysis. It counts as ADME, Microsome. The conditions noted are these: CD-1, mouse, liver microsomes, read-out: Stabilty. In outline: as §3
Data set [18] deals with Enterococcus faecalis. The data set is described as follows: Antibacterial activity against linezolid resistant Enterococcus faecalis assessed as bacterial growth inhibition after 18 hrs by broth microdilution method. Format: functional.
A short description of data set [19]: Cmax in BALB/c mouse at 10 mg/kg, po measured upto 24 hrs by LC-MS/MS analysis. Set-up: route oral, dose 10 mg/kg, time <=24. The conditions noted are these: in vivo. Format: ADME, organism-based. The procedure, abridged:
as §2

Data set [20] deals with Enterococcus. The data set is described as follows: Antibacterial activity against vancomycin resistant Enterococcus assessed as bacterial growth inhibition after 18 hrs by broth microdilution method. It counts as functional.

Structures are written as SMILES. In brackets after ≈: the same amount, converted by molar mass.

On to `CC(=O)NC[C@@H]1OC(=O)N2Cc3cc(-c4ccc(C#N)nc4)c(F)cc3O[C@@H]12`, for which the minimum inhibitory concentration (MIC) in data set [1] worked out at 0.125 µg/mL (≈ 0.327 µM); in [2] it was 0.25 µg/mL (≈ 0.654 µM); in data set [3], 1 µg/mL (≈ 2.62 µM); in [5], 1 µg/mL (≈ 2.62 µM); in [6], 2 µg/mL (≈ 5.23 µM); in data set [13], 0.5 µg/mL (≈ 1.31 µM). Further, the MIC in data set [16] came to 0.4 µg/mL (≈ 1.05 µM); in [18] it was 1 µg/mL (≈ 2.62 µM); in data set [20], 0.25 µg/mL (≈ 0.654 µM). Besides, the area under the curve AUC(0-t) at 24 h in data set [4] was 6080 ng·h/mL; in data set [10], 77600 ng·h/mL. In addition, the Tmax in data set [7] was found to be 1.33 h. Besides, the remaining at 0.5 h in [8] is 118%; in data set [9], 106%; in [15], 95.5%; in [17] it was 108%. The Vd in data set [11] is 0.762 L/kg. This molecule registered an MRT inf in data set [12] of 5.86 h. In [14], the half-life was 4.08 h. In data set [19], this molecule showed a Cmax of 10300 ng/mL.

The values are drawn from ChEMBL document CHEMBL4837188, “Identification of Novel Tricyclic Benzo[1,3]oxazinyloxazolidinones as Potent Antibacterial Agents with Excellent Pharmacokinetic Profiles against Drug-Resistant Pathogens” (J Med Chem, 2021).
